Measurements reported in ChEMBL document CHEMBL4837261, “Optimization of TopoIV Potency, ADMET Properties, and hERG Inhibition of 5-Amino-1,3-dioxane-Linked Novel Bacterial Topoisomerase Inhibitors: Identification of a Lead with In Vivo Efficacy against MRSA” (J Med Chem, 2021).
≈ marks a conversion by molar mass, not a printed value.

Legend:
[1] = target: Nav1.5 (Homo sapiens, UniProt Q14524); assay: Inhibition of recombinant human Nav1.5 expressed in human HEK293 cells at 100 uM measured at peak current by automated Qpatch clamp assay relative to control; assay type: ADME, cell-based; conditions: HEK293 cells expressing recombinant human Nav1.5
[2] = target: Cytochrome P450 1A2 (Homo sapiens, UniProt P05177); assay: Inhibition of CYP1A2 (unknown origin); assay type: ADME
Sequence of Cytochrome P450 1A2 (P05177 whole entry): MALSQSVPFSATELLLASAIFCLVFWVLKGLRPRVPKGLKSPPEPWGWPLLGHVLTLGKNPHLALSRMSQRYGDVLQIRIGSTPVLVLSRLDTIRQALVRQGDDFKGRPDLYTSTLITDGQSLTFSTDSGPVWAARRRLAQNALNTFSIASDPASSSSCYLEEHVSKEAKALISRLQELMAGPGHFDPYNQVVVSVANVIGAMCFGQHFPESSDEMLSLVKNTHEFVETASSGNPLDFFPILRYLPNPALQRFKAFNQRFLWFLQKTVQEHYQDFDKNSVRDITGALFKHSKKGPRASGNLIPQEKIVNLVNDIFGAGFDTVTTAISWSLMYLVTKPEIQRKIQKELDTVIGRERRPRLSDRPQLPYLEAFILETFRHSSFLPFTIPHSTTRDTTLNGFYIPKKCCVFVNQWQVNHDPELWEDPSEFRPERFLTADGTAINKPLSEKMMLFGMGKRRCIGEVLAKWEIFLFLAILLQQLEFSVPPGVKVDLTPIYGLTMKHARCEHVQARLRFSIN

[3] = Permeability of the compound from basolateral to apical side in human Caco-2 cells; assay type: ADME, cell-based; conditions: read-out: permeability
Outline: (§1)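 Run at RTI International. Covers plasma protein binding (mouse, human; percent free), CACO-2 permeability and efflux, and microsomal stability (mouse and human microsomes) giving half-life.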

[4] = target: CYP2C8 (Homo sapiens, UniProt P10632); assay: Inhibition of CYP2C8 (unknown origin) at 10 uM relative to control; assay type: ADME
[5] = target: 5-hydroxytryptamine receptor 2B (Homo sapiens) (UniProt P41595); assay: Displacement of [3H]Lysergic acid diethylamide from human recombinant 5HT2B receptor expressed in CHO-K1 cells at 100 uM by radioligand binding assay; assay type: cell-based
Sequence of 5-hydroxytryptamine receptor 2B (Homo sapiens) (P41595 whole entry): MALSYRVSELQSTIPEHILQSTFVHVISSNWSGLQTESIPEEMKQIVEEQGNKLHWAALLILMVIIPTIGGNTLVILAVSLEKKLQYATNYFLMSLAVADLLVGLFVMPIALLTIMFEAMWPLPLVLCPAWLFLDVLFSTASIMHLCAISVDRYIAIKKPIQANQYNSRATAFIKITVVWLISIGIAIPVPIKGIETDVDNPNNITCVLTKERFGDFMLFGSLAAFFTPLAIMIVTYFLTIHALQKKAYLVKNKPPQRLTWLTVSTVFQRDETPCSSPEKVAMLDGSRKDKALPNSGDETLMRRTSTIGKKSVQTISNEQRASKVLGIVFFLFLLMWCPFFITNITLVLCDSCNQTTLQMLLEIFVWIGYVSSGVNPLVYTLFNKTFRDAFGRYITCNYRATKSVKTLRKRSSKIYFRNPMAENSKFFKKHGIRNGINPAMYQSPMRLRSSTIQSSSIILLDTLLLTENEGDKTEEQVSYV

[6] = tested on: Pseudomonas aeruginosa; assay: Antibacterial activity against Pseudomonas aeruginosa isolates by CLSI method; assay type: functional
[7] = Permeability of the compound from apical to basolateral side in human Caco-2 cells; assay type: ADME, cell-based; conditions: read-out: permeability
[8] = target: hERG (KCNH2) (Homo sapiens, UniProt Q12809); assay: Inhibition of recombinant human ERG expressed in CHO-K1 cells at 100 uM at -80 mV holding potential tail current by automated Qpatch clamp assay relative to control; assay type: ADME, cell-based; conditions: CHO-K1 cells expressing recombinant human ERG
Sequence of hERG (KCNH2) (Q12809 whole entry): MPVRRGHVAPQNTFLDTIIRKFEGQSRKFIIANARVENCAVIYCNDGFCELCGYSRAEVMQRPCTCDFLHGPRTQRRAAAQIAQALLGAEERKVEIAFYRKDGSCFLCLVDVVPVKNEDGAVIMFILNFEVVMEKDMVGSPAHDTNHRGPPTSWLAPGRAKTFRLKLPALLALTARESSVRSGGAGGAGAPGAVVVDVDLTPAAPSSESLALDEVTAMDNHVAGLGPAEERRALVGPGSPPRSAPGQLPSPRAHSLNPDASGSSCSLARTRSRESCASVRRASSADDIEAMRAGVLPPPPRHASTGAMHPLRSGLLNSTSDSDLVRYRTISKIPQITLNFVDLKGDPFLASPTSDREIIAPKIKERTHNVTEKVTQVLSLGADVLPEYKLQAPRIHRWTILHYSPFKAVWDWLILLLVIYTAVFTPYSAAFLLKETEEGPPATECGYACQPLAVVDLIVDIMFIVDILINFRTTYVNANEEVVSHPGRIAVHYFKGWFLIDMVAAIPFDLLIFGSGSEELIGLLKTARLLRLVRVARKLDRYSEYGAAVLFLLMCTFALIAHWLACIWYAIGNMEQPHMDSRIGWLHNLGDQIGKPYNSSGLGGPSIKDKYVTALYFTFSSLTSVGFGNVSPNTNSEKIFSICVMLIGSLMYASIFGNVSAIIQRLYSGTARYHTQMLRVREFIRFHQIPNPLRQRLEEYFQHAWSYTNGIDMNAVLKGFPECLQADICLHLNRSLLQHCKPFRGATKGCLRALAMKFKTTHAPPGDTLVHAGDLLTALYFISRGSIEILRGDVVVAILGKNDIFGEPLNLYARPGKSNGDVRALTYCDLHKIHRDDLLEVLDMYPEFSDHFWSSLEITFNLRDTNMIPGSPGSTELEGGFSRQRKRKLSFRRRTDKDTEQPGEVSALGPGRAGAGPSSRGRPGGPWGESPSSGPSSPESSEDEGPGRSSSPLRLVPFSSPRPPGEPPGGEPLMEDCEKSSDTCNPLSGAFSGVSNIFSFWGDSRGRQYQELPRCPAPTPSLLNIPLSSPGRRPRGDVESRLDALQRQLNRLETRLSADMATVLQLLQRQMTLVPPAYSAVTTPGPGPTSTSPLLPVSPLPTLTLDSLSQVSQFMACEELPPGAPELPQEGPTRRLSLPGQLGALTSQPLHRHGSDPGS

[9] = target: CYP2C19 (Homo sapiens, UniProt P33261); assay: Inhibition of CYP2C19 (unknown origin) at 10 uM relative to control; assay type: ADME
Sequence of CYP2C19 (P33261 whole entry): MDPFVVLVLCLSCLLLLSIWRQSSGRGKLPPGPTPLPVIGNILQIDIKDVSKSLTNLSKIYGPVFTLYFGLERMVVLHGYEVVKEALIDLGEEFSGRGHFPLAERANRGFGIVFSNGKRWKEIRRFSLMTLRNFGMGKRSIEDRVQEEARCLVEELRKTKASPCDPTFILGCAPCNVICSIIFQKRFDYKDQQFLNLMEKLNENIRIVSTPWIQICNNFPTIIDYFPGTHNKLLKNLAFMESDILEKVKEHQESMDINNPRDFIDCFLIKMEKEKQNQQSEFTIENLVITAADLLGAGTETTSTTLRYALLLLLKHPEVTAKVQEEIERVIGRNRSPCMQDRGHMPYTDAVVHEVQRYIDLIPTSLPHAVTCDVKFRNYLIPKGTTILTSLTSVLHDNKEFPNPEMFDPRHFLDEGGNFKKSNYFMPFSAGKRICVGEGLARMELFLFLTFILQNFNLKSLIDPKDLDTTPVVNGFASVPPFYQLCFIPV

[10] = target: Topoisomerase IV (Staphylococcus aureus, UniProt P0C1S7+P0C1U9); assay: Inhibition of Staphylococcus aureus topoisomerase IV decatenation activity using kDNA as substrate by ethidium bromide/bromophenol blue staining based agarose gel electrophoresis analysis; assay type: protein-complex assay
[11] = tested on: Staphylococcus aureus; assay: Antibacterial activity against methicillin-resistant Staphylococcus aureus ATCC 33591 infected in iv dosed CD1 mouse model of septicemia assessed as mouse survival at 1 to 10 mg/kg, iv administered 0.5 to 3.5 hrs post injection measured for 7 days relative to control; assay type: functional; conditions: dose 1-10 mg/kg, time 7 day
Outline: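 Female CD-1 mice (18–20 g), in groups of six, were infected IP with 1.3 × 10^8 CFU MRSA ATCC 33591 suspended in 8% hog gastric mucin (pH 7.5). Compound was given as the methanesulfonate salt in 5% DMSO/water for injection, by IV tail vein at 0.5, 1.5, 2.5 and 3.5 h post infection. Dose levels were 1, 5, 10, 25 and 50 mg/kg/dose. Survival was followed for 7 days against untreated infection controls.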

[12] = target: Cav1.2 (Homo sapiens, UniProt Q13936); assay: Inhibition of recombinant human Cav1.2 expressed in human HEK293 cells at 100 uM measured at peak current by automated Qpatch clamp assay relative to control; assay type: ADME, cell-based; conditions: HEK293 cells expressing recombinant human Cav1.2
Sequence of Cav1.2 (Q13936 whole entry): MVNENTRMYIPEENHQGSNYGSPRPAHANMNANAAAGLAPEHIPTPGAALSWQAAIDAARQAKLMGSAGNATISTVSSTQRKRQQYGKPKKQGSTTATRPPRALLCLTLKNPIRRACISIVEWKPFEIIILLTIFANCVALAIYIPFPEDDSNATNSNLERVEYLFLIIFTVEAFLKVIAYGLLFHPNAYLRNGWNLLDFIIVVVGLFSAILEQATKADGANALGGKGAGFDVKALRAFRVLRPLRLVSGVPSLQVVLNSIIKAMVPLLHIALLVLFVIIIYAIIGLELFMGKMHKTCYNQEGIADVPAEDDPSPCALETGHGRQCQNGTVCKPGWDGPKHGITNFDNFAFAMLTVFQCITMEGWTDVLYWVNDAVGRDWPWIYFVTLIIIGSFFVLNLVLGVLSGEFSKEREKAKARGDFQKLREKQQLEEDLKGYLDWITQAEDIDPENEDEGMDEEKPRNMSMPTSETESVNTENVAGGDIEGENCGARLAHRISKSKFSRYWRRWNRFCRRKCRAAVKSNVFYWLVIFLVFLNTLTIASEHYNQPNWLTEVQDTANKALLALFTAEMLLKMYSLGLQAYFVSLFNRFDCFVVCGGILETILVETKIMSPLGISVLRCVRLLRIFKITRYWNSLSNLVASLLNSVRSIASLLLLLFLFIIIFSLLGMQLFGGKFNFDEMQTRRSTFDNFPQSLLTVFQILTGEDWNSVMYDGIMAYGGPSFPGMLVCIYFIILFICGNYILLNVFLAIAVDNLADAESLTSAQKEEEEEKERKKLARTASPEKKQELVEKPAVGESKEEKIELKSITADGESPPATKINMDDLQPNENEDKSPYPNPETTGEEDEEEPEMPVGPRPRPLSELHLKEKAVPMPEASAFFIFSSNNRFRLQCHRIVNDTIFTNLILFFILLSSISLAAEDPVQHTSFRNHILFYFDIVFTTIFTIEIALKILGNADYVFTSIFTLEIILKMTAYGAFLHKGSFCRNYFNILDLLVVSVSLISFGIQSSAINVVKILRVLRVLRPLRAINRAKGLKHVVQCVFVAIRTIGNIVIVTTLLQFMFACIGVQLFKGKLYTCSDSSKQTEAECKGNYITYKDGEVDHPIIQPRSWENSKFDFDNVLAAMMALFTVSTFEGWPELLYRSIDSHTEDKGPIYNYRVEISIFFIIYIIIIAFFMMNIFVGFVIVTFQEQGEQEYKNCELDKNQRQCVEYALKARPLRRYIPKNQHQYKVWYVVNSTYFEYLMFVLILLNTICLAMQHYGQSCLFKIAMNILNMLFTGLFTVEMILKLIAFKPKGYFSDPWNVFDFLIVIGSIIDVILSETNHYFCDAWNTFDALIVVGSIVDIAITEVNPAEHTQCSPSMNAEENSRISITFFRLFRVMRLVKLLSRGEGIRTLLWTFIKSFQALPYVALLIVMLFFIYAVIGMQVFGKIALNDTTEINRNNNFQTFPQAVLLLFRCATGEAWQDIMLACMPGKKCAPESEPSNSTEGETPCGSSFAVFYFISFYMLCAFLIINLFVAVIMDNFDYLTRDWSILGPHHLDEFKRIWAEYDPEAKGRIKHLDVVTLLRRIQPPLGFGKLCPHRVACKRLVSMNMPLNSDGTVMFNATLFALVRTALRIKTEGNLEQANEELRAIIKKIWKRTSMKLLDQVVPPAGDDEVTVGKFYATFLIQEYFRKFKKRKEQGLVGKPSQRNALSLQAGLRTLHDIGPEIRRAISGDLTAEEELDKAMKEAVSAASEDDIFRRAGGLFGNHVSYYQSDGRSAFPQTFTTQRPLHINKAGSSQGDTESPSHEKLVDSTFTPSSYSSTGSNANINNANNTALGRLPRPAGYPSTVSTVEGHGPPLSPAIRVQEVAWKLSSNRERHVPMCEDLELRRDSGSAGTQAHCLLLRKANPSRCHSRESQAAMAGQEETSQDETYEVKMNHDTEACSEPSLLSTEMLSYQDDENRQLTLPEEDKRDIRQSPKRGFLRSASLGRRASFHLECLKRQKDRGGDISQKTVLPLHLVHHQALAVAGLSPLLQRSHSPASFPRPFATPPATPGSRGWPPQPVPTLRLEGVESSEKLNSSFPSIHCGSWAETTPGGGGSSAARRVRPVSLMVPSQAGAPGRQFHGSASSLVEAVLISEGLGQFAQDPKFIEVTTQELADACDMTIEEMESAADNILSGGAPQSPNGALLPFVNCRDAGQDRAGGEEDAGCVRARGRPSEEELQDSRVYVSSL

[13] = Metabolic stability in human microsomes assessed as half life; assay type: ADME, Microsome; outline: as §1
[14] = target: DNA gyrase (Staphylococcus aureus, UniProt P0A0K8+P20831); assay: Inhibition of Staphylococcus aureus Gyrase supercoiling activity assessed as reduction in supercoiling pBR322 DNA by measuring relaxation by bromophenol blue staining based TAE gel method; assay type: protein-complex assay
[15] = tested on: Staphylococcus aureus; assay: Antibacterial activity against methicillin-resistant Staphylococcus aureus ATCC 33591 infected in iv dosed CD1 mouse model of septicemia assessed as mouse survival at 25 to 50 mg/kg, iv administered 0.5 to 3.5 hrs post injection measured for 7 days relative to control; assay type: functional; conditions: dose 25-50 mg/kg; time 7 day
[16] = tested on: HepaRG; assay: Cytotoxicity against human HepaRG cells at 100 uM by ATP depletion assay; assay type: cell-based
Outline: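 An ATP depletion read-out in HepaRG cells gave cytotoxicity across 0.01–100 μM, reported as % cytotoxicity at 100 μM.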

[17] = AUClast in ICR (CD-1) mouse at 50 mg/kg, po measured up to 1440 mins by LC-MS/MS analysis; assay type: ADME, organism-based; parameters: route oral, dose 50 mg/kg, time <=1440; conditions: in vivo
Outline: (§2)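 Male ICR (CD-1) mice, 22 ± 2 g, given the free base in DMSO/Solutol HS-15/0.9% NaCl (5/5/90, v/v/v), IV at 10 mg/kg or PO at 50 mg/kg; 24 mice per route, three per timepoint. Plasma was taken by cardiac puncture at 3–1440 min (IV) or 10–1440 min (PO), measured by LC-MS/MS, and parameters were derived by noncompartmental analysis.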

[18] = Tmax in ICR (CD-1) mouse at 50 mg/kg, po measured up to 1440 mins by LC-MS/MS analysis; assay type: ADME, organism-based; conditions: in vivo
Outline: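 Male ICR (CD-1) mice, 22 ± 2 g, given free base in DMSO/Solutol HS-15/0.9% NaCl (5/5/90) at 50 mg/kg PO or 10 mg/kg IV. Three mice per timepoint, 8 timepoints. Plasma taken by cardiac puncture at 10–1440 min (PO) or 3–1440 min (IV). Measured by LC-MS/MS, with parameters from noncompartmental analysis.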

[19] = Cmax in ICR (CD-1) mouse at 50 mg/kg, po measured up to 1440 mins by LC-MS/MS analysis; assay type: ADME, organism-based; parameters: route oral, dose 50 mg/kg, time <=1440; conditions: in vivo; outline: as §2
[20] = tested on: Enterococcus faecium; assay: Antibacterial activity against vancomycin-resistant Enterococcus faecium by CLSI method; assay type: functional
[21] = target: DNA gyrase (Staphylococcus aureus, UniProt P0A0K8+P20831, D83N); assay: Inhibition of Staphylococcus aureus DNA Gyrase D83N mutant assessed as reduction in supercoiling pBR322 DNA by measuring relaxation by bromophenol blue staining based TAE gel method
[22] = Growth inhibition of human K/VP.5 cells incubated for 48 hrs by NBTI cell counting analysis; assay type: functional; conditions: K562, 48 h

COc1ccc2ncc(F)c(C[C@H](O)[C@H]3OC[C@H](NCc4cc5c(nn4)OCCS5)CO3)c2n1
inhibition at 100 µM [1]: < 25% | IC50 [2]: > 10 µM | Papp B→A [3]: 81.2 ×10⁻⁶ cm/s | inhibition at 10 µM [4]: > 50% | inhibition [5]: > 45% | MIC50 [6]: > 64 µg/mL | Papp A→B [7]: 5.68 ×10⁻⁶ cm/s | inhibition at 100 µM [8]: < 25% | inhibition at 10 µM [9]: > 50% | IC50 [10]: 3.5 µM | Survival [11]: >50% | inhibition at 100 µM [12]: < 25% | half-life [13]: 94 min | IC50 [14]: 0.22 µM | Survival [15]: 100% | Activity [16]: 12% | AUC(0-t) at 24 h [17]: 5910 ng·h/mL | Tmax [18]: 10.2 min | Cmax [19]: 7020 ng/mL | MIC50 [20]: 0.25 µg/mL (≈ 0.511 µM) | MIC90 [20]: 1 µg/mL (≈ 2.04 µM) | IC50 [21]: 15 µM | IC50 [22]: 202 µM
